Bioassay records as filed in PubChem.
In the library only some 2.5% were active in any assay of this set; here they are far more common.
GalR3 antag: GalR3 antagonists in HEK293 cells, primary screen, cell-based, fluorescence readout | Galanin receptor type 3 (Homo sapiens), O60755 | HEK293 GalR3-CNG cAMP membrane potential fluorescence; galR3 body fused to GalR1 C-terminus | inhibition, % at 3 µM | 360,000 tested, 0.44% active | AID 651719, 2012;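 active = inhibition above the screen-wide average plus 3 SD, cut at about 13% in these data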;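 also: forskolin and galanin both at EC90 stimulate the cells; cAMP rise reported by CNG channel membrane potential dye signal; 0% = forskolin plus galanin with DMSO and 100% = forskolin alone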
Target sequence (O60755 1-299 limits assumed): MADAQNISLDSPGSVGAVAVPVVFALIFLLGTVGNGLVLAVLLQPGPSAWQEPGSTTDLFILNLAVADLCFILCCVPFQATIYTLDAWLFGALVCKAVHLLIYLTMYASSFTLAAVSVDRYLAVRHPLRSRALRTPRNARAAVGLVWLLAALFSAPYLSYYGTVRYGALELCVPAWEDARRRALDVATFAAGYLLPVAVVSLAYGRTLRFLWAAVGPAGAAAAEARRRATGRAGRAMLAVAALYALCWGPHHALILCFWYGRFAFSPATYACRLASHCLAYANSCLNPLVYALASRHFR
NadD inh: inhibitors of S. aureus NadD, primary screen, biochemical, colorimetric, uHTS. Nicotinate-nucleotide adenylyltransferase NadD (Staphylococcus aureus N315). purified NadD enzyme, colorimetric absorbance read-out. inhibition, % at 20 µM. 360,000 tested, 0.78% active; in the data active = inhibition above about 26%
MsrA inh: bovine MsrA enzyme inhibitors, primary screen, biochemical, absorbance, HTS. Methionine sulfoxide reductase A (Bos taurus). purified bovine MsrA, absorbance read-out. inhibition, % at 15.5 µM. 360,000 tested, 0.75% active. AID 651718, 2012; in the data active = inhibition above about 4.5%;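 also: 0% = vehicle wells with enzyme and 100% = reference inhibitor wells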
NR2E3 ag-1: NR2E3 agonists in two-hybrid cells, primary screen, cell-based, luminescence, CHO-S, Gal4-NCOR/VP16-NR2E3; luciferase; inhibition of corepressor binding, % at 3.98 µM; 360,000 tested, 0.35% active; Photoreceptor-specific nuclear receptor (Homo sapiens), Q9Y5X4; AID 602229, 2012;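 active = inhibition above the mean of all tested compounds plus 3 SD, cut at about 70% in these data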;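 also: 0% = DMSO with NR2E3 transfected cells and 100% = cells lacking NR2E3 construct; higher means lower luciferase signal from less NR2E3 corepressor binding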
bovine MsrA act: bovine MsrA enzyme activators, primary screen, biochemical, absorbance, HTS; Methionine sulfoxide reductase A (Bos taurus); purified bovine MsrA, absorbance read-out; activation, % at 10.6 µM; 360,000 tested, 0.3% active; AID 602163, 2012; in the data active = activation above about 7.5%;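 also: 0% = vehicle and 100% = reference activator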
NR2E3 ag-2: inhibitors of NR2E3-RetCOR corepressor binding, primary screen, NR2E3 agonist project, biochemical, TR-FRET, GST-NR2E3, biotin-RetCOR. Photoreceptor-specific nuclear receptor (Homo sapiens), Q9Y5X4. 1536-well. inhibition of corepressor binding, % at 4.78 µM. 320,000 tested, 0.12% active;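 active = percent inhibition above the cutoff of mean plus 3 SD of all tested compounds, set per screening campaign, cut at about 20% in these data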;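 also: 0% = DMSO wells and 100% = biotin wells as full block of FRET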
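System: GST-tagged NR2E3 plus biotinylated RetCOR corepressor; Amount: 1.35 nM GST-tagged NR2E3 final; Dosing: single nominal compound dose of 4.8 µM; Schedule: 5 h incubation at 4 °C; Technique: TR-FRET with europium anti-GST and streptavidin-D2, 340 nm excitation; Controls: biotin wells as high control, 0.6% DMSO wells as low control.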
NR2E3 ag conf: NR2E3 agonist confirmation in cells, cell-based, luminescence, CHO-S two-hybrid. shares compounds with NR2E3 ag-1. CHO-S mammalian two-hybrid NR2E3-NCOR, luciferase luminescence. inhibition, % at 3.98 µM. 2,300 tested, 51% active. AID 624378, 2012;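 active = average inhibition above a cutoff equal to the mean inhibition of all tested compounds plus one SD, cut at about 70% in these data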;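 also: 0% = DMSO in NR2E3 cells and 100% = DMSO in cells lacking NR2E3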
VP16 counter: GAL4-VP16 reporter modulators, confirmation, counter-screen for NR2E3 agonist project, cell-based, luminescence, CHO-S, high throughput; shares compounds with NR2E3 ag-1; CHO-S GAL4-VP16 luciferase reporter; inhibition, % at 3.98 µM; 2,300 tested, 29% active;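 active = mean inhibition above a cutoff equal to the average over all tested compounds plus one standard deviation, cut at about 70% in these data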;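 also: luciferase from a UAS reporter driven by GAL4-VP16 transactivation; 0% = DMSO with VP16-transfected cells and 100% = DMSO with cells lacking VP16; higher means less reporter light so more repression of VP16 activity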
* marks the source's active call; other numbers are inactive results; x = not tested or not shown.

SMILES | GalR3 antag | NadD inh | MsrA inh | NR2E3 ag-1 | bovine MsrA act | NR2E3 ag-2 | NR2E3 ag conf | VP16 counter
COc1ccccc1CNc1nc(NCc2ccccc2F)c2sccc2n1 | x | 16 | x | 82* | -5 | x | 94* | 76*
CC(C)(C)c1ccc(CC(=O)N2CCC2(C)C(=O)NCc2cccc3ccccc23)cc1 (stereo unspecified) | -2 | -4 | -1 | -36 | -12 | x | x | x
COc1cccc(-c2ccc3ncnc(NCc4cc(C)cs4)c3c2)c1 | -5 | 3 | -1 | -34 | -7 | 2 | x | x
CC(OC(=O)c1cc(Br)ccc1O)C(=O)Nc1ccc(S(=O)(=O)N2CCCC2)cc1 (stereo unspecified) | -1 | 0 | 0 | 52 | -13 | -1 | -23 | -4
COc1ccccc1NC(=O)CSc1nnnn1-c1ccc2c(c1)OCO2 | -3 | -1 | -1 | 69 | 0 | -1 | 64 | 9
Cc1cc(NC(=O)CCS(=O)(=O)c2nc(-c3ccccc3)cc(C(F)(F)F)n2)no1 | 6 | 3 | 0 | 4 | -4 | -1 | x | x
Cc1ccc(OCC(=O)c2cc(C)n(-c3ccccc3)c2C)c([N+](=O)[O-])n1 | 1 | -5 | 3 | 73* | -11 | -2 | 61 | 67
Cc1ccccc1NC(=O)CSCCO | -4 | -7 | -1 | -16 | -2 | 2 | x | x
Cc1nn(C)cc1C(C)NC(=O)c1cc(COc2cccc3cnccc23)on1 (stereo unspecified) | -4 | -5 | 0 | 69 | -7 | -1 | -8 | 32
O=C1NC(=S)SC1=Cc1ccccc1Br | -6 | 4 | 3 | 74* | -9 | x | 95* | 72*
O=C(NCc1ccncc1)Nc1ccc2c(c1)OCO2 | -6 | -5 | -3 | -7 | -7 | 2 | x | x
CCCCCOC(=O)c1[nH]c2c(c1C)C(=O)CC(c1ccco1)C2 (stereo unspecified) | x | 4 | x | 52 | -1 | 8 | -5 | 11
CC(=O)c1sc(NC(=O)CS(=O)(=O)c2ccccc2)nc1C | 1 | 1 | 3 | 3 | -3 | 4 | x | x
Cc1ccc(Cn2nnc3c(=O)n(Cc4ccccc4C)cnc32)cc1 | x | -1 | 1 | -14 | -1 | 1 | x | x
CC(=O)O[C@@H]1[C@@H](OC(C)=O)[C@H](n2ccc3cc([N+](=O)[O-])ccc32)OC[C@@H]1OC(C)=O | -3 | -5 | 2 | -6 | -8 | -1 | x | x
CC(=O)Nc1cccc(OCC(=O)Nc2ccccc2)c1 | -3 | -6 | 0 | -17 | -6 | 2 | x | x
COCC(C)n1c(C)cc(C(=O)CSc2nc3ccccc3c(=O)[nH]2)c1C (stereo unspecified) | 1 | -4 | 1 | 51 | -6 | 1 | 64 | 52
OC(c1ccc(Cl)c(F)c1)c1ncc(-c2ccc(Cl)cc2)[nH]1 (stereo unspecified) | -7 | -4 | -1 | 68 | 0 | x | 86* | 66
Cc1cc2oc(=O)cc(C)c2cc1NC(=O)CCC(=O)O | -4 | -4 | 1 | -1 | -12 | 0 | x | x
FC(F)(F)c1cccc(Cc2noc(CN3CCC(c4ccncc4)CC3)n2)c1 | -7 | -2 | -1 | 49 | 0 | 1 | 78* | 70
CCC1=NN2C(=N)/C(=C\c3ccc(OCCOc4ccccc4)c(OC)c3)C(=O)N=C2S1 | -7 | x | 1 | x | x | 1 | x | x
